Measured values from publication PMC9924099 (Journal of medicinal chemistry, 2021).
Read-outs that look alike come from different tables or passages of the source.

Key:
[1] = system: p53^R273H MDA-MB-468 cells; test: Annexin V staining; type: cell-based, human; conditions: MDA-MB-468, 6 μM or 12 μM, 24 h
[2] = target: p53^R273H in MDA-MB-468 cells (Homo sapiens, UniProt P04637, R273H); test: Western blot of p53 expression; type: cell-based; conditions: MDA-MB-468, 6 μM or 12 μM, 24 h
Outline: (§1)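 Cells were treated 24 h with 6 μM or 12 μM test compound or DMSO and lysed in NP-40/Tris-Cl pH 8.0 buffer with protease inhibitors. Load on 4–12% SDS-PAGE was 20 μg for MDA-MB-231 and MDA-MB-468 or 50 μg for MCF-7. After PVDF transfer, blots were probed with p53 DO-1 antibody, reprobed for GAPDH as loading control and developed by ECL.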

WT p53 in MCF-7 cells = WT p53 in MCF-7 cells (Homo sapiens, UniProt P04637); test: Western blot of p53 expression; type: cell-based; conditions: MCF-7, 6 μM or 12 μM, 24 h
Outline: as §1

[3] = target: p53^R280K in MDA-MB-231 cells (Homo sapiens, UniProt P04637, R280K); test: Western blot of p53 expression; type: cell-based; conditions: MDA-MB-231, 6 μM or 12 μM, 24 h
Outline: as §1

[4] = system: p53^R280K MDA-MB-231 cells; test: WST-1 cell proliferation assay; type: cell-based, human; conditions: for inhibition of cell proliferation (in words): MDA-MB-231, 24 h or 72 h; for IC50: Homo sapiens, read-out: IC50, inhibition of cell proliferation
[5] = system: p53^R280K MDA-MB-231 cells; test: Annexin V staining; type: cell-based, human; conditions: MDA-MB-231, 6 μM or 12 μM, 24 h
WT p53 MCF-7 cells [6] = test: Annexin V staining; type: cell-based, human; conditions: MCF-7, 24 h
Outline: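 After 24 h exposure to test compound or DMSO, MCF-7 cells (RPMI 1640, 10% FBS, 1% penicillin/streptomycin, 1% L-glutamine) were scraped, PBS-washed and taken up in Annexin V binding buffer. They were stained with fluorochrome-conjugated Annexin V for 15 min at RT in the dark, then PI staining solution was added. Flow cytometry read-out; % Annexin V-positive cells expressed relative to DMSO.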

WT p53 MCF-7 cells [7] = test: WST-1 cell proliferation assay; type: cell-based, human; conditions: MCF-7, 24 h or 72 h; compared to mutant p53 cells
Outline: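 WST-1 assay. Test compound in DMSO was added to cells at 40,000 cells/ml, giving 1% DMSO final, and plated at 4,000 cells/well in duplicate; medium-only wells served as background. Incubation was 24 h or 72 h at 37 °C, then WST-1 for 2 h and OD450 read. Proliferation is expressed as % of DMSO control; triplicate experiments. MCF-7 grown in RPMI 1640, MDA-MB-436 in DMEM.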

Log P determination = type: physicochemical; conditions: octanol/sodium phosphate buffer (pH 7.4)
[8] = system: p53^R273H MDA-MB-468 cells; test: WST-1 cell proliferation assay; type: cell-based, human; conditions: MDA-MB-468, 24 h or 72 h

## S=C=NC12CC3CC(CC(C3)C1)C2 [Ad-ITC 1, 1-Isothiocyanatoadamantane]
[1]
  increase in Annexin V stained cells compared to DMSO: did not induce significant increase in apoptosis
[2]
  mutant p53 expression (western blot): no depletion
WT p53 in MCF-7 cells
  WT p53 expression (western blot): did not decrease WT p53 expression
[3]
  mutant p53 expression (western blot): no depletion
[4]
  inhibition of cell proliferation (in words): failed to show any significant inhibition of cell proliferation
[5]
  increase in Annexin V stained cells compared to DMSO: did not induce significant increase in apoptosis
WT p53 MCF-7 cells [6]
  increase in Annexin V stained cells compared to DMSO: did not display any significant increase

## S=C=NC1C2CC3CC(C2)CC1C3 (stereo not shown) [Ad-ITC 2, 2-Isothiocyanatoadamantane]
[4]
  inhibition of cell proliferation (in words): failed to show any significant inhibition of cell proliferation

## S=C=NCC12CC3CC(CC(C3)C1)C2 [Ad-ITC 3, 1-Isothiocyanatomethyladamantane]
[1]
  increase in Annexin V stained cells compared to DMSO: 2.0-5.1 fold
[2]
  mutant p53 expression (western blot): differential decrease in the expression of mutant p53
WT p53 in MCF-7 cells
  WT p53 expression (western blot): did not decrease WT p53 expression
WT p53 MCF-7 cells [7]
  inhibition of cell proliferation / sensitivity (in words): remarkably less sensitive
[3]
  mutant p53 expression (western blot): differential decrease in the expression of mutant p53
[4]; MDA-MB-231, 24 h
  IC50: 24 to 48 µM
[4]; MDA-MB-231, 72 h
  IC50: 24 to 48 µM
[4]
  inhibition of cell proliferation (in words): dose-dependent activity
[5]
  increase in Annexin V stained cells compared to DMSO: 2.0-5.1 fold
WT p53 MCF-7 cells [6]
  increase in Annexin V stained cells compared to DMSO: did not display any significant increase

## CC(N=C=S)C12CC3CC(CC(C3)C1)C2 (stereo not shown) [Ad-ITC 4, 1-Isothiocyanato-1-(adamantan-1-yl)ethane]
[4]
  inhibition of cell proliferation (in words): did not show any significant inhibition

## S=C=NCCC12CC3CC(CC(C3)C1)C2 [Ad-ITC 5, 1-Isothiocyanato-2-(adamantan-1-yl)ethane]
[2]
  mutant p53 expression (western blot): differential decrease in the expression of mutant p53
WT p53 in MCF-7 cells
  WT p53 expression (western blot): did not decrease WT p53 expression
WT p53 MCF-7 cells [7]
  inhibition of cell proliferation / sensitivity (in words): did not inhibit MCF-7 cell proliferation
[3]
  mutant p53 expression (western blot): differential decrease in the expression of mutant p53
Log P determination
  logP at 18 h: 4.76
[4]; MDA-MB-231, 24 h
  IC50: 24 to 48 µM
[4]; MDA-MB-231, 72 h
  IC50: 12 to 24 µM
WT p53 MCF-7 cells [6]
  increase in Annexin V stained cells compared to DMSO: did not display any significant increase

## S=C=Nc1ccc(C23CC4CC(CC(C4)C2)C3)cc1 [Ad-ITC 7, 1-(4-Isothiocyanatophenyl)adamantane]
[4]
  inhibition of cell proliferation (in words): significantly less potent than Ad-ITCs 3, 5, and 6

## S=C=NCCOC12CC3CC(CC(C3)C1)C2 [Ad-ITC 8, 1-(2-Isothiocyanatoethoxy)adamantane]
Log P determination
  logP at 18 h: 4.42
[4]
  inhibition of cell proliferation (in words): not active in vitro

## CC(C)(COC12CC3CC(CC(C3)C1)C2)N=C=S [Ad-ITC 9, 1-(2-Isothiocyanato-2-methylpropoxy)adamantane]
[4]
  inhibition of cell proliferation (in words): not active in vitro

## CCCC(CN=C=S)C1C2CC3CC(C2)CC1C3 (stereo not shown) [Ad-ITC 10, 2-(1-Isothiocyanatopentan-2-yl)adamantane]
[4]
  inhibition of cell proliferation (in words): did not show any significant inhibition

## CC12CC3CC(C)(C1)CC(N=C=S)(C3)C2 [Ad-ITC 11, 1-Isothiocyanato-3,5-dimethyladamantane]
[4]
  inhibition of cell proliferation (in words): failed to show any significant inhibition of cell proliferation

## O=C(CC12CC3CC(CC(C3)C1)C2)N=C=S [Ad-ITC 12, 2-(Adamantan-1-yl)acetyl isothiocyanate]
[4]
  inhibition of cell proliferation (in words): failed to inhibit the cell proliferation

## O=C1CNC(=S)N1CCC12CC3CC(CC(C3)C1)C2 [Ad-compound 13, 3-(2-(Adamantan-1-yl)ethyl)-2-thioxoimidazolidin-4-one]
[1]
  increase in Annexin V stained cells compared to DMSO: did not induce significant increase in apoptosis
[2]
  mutant p53 expression (western blot): failed to affect mutant p53 expression
WT p53 in MCF-7 cells
  WT p53 expression (western blot): did not decrease WT p53 expression
WT p53 MCF-7 cells [7]
  inhibition of cell proliferation / sensitivity (in words): did not inhibit MCF-7 cell proliferation
[3]
  mutant p53 expression (western blot): failed to affect mutant p53 expression
[4]
  inhibition of cell proliferation (in words): did not inhibit the proliferation
[5]
  increase in Annexin V stained cells compared to DMSO: did not induce significant increase in apoptosis
WT p53 MCF-7 cells [6]
  increase in Annexin V stained cells compared to DMSO: did not display any significant increase
[8]
  inhibition of cell proliferation (in words): did not inhibit MDA-MB-468 cells proliferation

## C1C2CC3CC1CC(C2)C3 [adamantane, Adamantane, reference compound]
WT p53 MCF-7 cells [7]
  inhibition of cell proliferation / sensitivity (in words): did not inhibit MCF-7 cell proliferation
[4]
  inhibition of cell proliferation (in words): did not inhibit MDA-MB-231 cells proliferation
[8]
  inhibition of cell proliferation (in words): did not inhibit MDA-MB-468 cells proliferation
